Experimental data published in ChEMBL document CHEMBL4699407, “Isoquinoline thiosemicarbazone displays potent anticancer activity with in vivo efficacy against aggressive leukemias” (RSC Med Chem, 2020).
Calls of active or inactive are those of the source. The rule behind the calls is not given here.

Key:
[1] = test system: MIA PaCa-2; assay: Cytotoxicity against human MIA PaCa2 cells assessed as reduction in cell viability at 25 nM in presence of Cu2+ and BCPS incubated for 24 hrs by trypan blue assay; format: functional, cell-based
In short: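 MIAPACA2 cells were given 25 nM compound plus 20 μM Cu(II) for 24 h, with or without the membrane-impermeable copper chelator bathocuproine disulfonate (300 μM). Viable cells were measured by trypan blue exclusion on a Vi-Cell counter.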

[2] = test system: MIA PaCa-2; assay: Cytotoxicity against human MIA PaCa2 cells assessed as reduction in cell viability at 25 nM in presence of Zn2+ incubated for 72 hrs by cell titer-glo luminescent cell viability assay; format: functional, cell-based
In short: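 MIAPACA2 cells were exposed to compound for 72 h with 20 μM Fe(II) or Zn(II) supplement. Proliferation was read by CellTiter-Glo ATP luminescence.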

[3] = Cytotoxicity against human SUIT-2 cells assessed as reduction in cell viability in presence of Cu2+ incubated for 72 hrs by cell titer-glo luminescent cell viability assay; format: functional, cell-based; details: SUIT-2, 72 h
In short: (§1)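 Cells were grown in DMEM or RPMI with 10% FBS, without antibiotics, at 37 °C, 20% O2, 5% CO2. Adherent lines were seeded at 500 cells/well. Serially diluted compound was given with 20 μM Cu(II) (CuCl2) for 72 h; leukemia models received pre-formed 1:1 copper complex. ATP was read by CellTiter-Glo luminescence. IC50 is relative to DMSO-treated cells.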

[4] = test system: NCI-H1963; assay: Cytotoxicity against human NCI-H1963 cells assessed as reduction in cell viability in presence of Cu2+ incubated for 72 hrs by cell titer-glo luminescent cell viability assay; format: functional, cell-based; details: NCI-H1963, 72 h; in short: as §1
[5] = test system: MIA PaCa-2; assay: Induction of apoptosis in human MIA PaCa-2 cells assessed as reduction in viable cells at 25 nM in presence of Cu2+ incubated for 72 hrs by annexin V and propidium iodide staining based flow cytometry analysis relative to control; format: functional
In short: (§2)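 Cells given 25 nM compound with or without 20 μM Cu(II) and/or the ATR inhibitor VE-822 at 250 nM for 72 h. Stained with annexin V-FITC and propidium iodide, then analysed on a five-laser flow cytometer to score viable, early apoptotic, late apoptotic and necrotic fractions against vehicle.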

[6] = test system: MIA PaCa-2; assay: Induction of apoptosis in human MIA PaCa-2 cells assessed as increase in late apoptotic cells at 25 nM in presence of Cu2+ incubated for 72 hrs by annexin V and propidium iodide staining based flow cytometry analysis relative to control; format: functional; in short: as §2
[7] = test system: MIA PaCa-2; assay: Induction of apoptosis in human MIA PaCa-2 cells assessed as increase in early apoptotic cells at 25 nM in presence of ATRi incubated for 72 hrs by annexin V and propidium iodide staining based flow cytometry analysis relative to control; format: functional; in short: as §2
[8] = test system: MIA PaCa-2; assay: Induction of apoptosis in human MIA PaCa-2 cells assessed as increase in necrotic cells at 25 nM in presence of ATRi incubated for 72 hrs by annexin V and propidium iodide staining based flow cytometry analysis relative to control; format: functional; in short: as §2
[9] = test system: MIA PaCa-2; assay: Induction of DNA damage in human MIA PaCa-2 cells assessed as increase in CHEK2 phosphorylation at 10 nM in presence of Cu2+ incubated for 48 hrs by immunoblot assay; format: functional, cell-based
In short: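 Treated with 10 nM compound plus 20 μM Cu(II). Lysed in RIPA buffer with protease and phosphatase inhibitors, then sonicated and centrifuged at 20 000g, 4 °C. Protein measured by micro BCA, and equal amounts run on bis-tris gels. Primary antibodies in 5% BSA/TBST; HRP-linked anti-rabbit or anti-mouse secondaries at 1:2500. Chemiluminescent detection on film; representative blot.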

[10] = test system: MIA PaCa-2; assay: Induction of DNA damage in human MIA PaCa-2 cells assessed as decrease in dGTP level at 25 nM in presence of Cu2+ incubated for 48 hrs by LC-MS/MS analysis; format: functional, cell-based
In short: (§3)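 Cells in DMEM or RPMI with 10% FBS, 37 °C, 5% CO2. Treated with 25 nM compound plus 20 μM Cu(II) for 48 h. Nucleotide pools quantified by LC-MS/MS with multiple reaction monitoring. Cells were in glucose-free DMEM with 10% dialyzed FBS and 11 mM [U-13C6]glucose for 48 h, and glucose-labeled pools were compared. Mean ± SD, n = 3, two-way ANOVA with Bonferroni correction.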

[11] = test system: MIA PaCa-2; assay: Induction of DNA damage in human MIA PaCa-2 cells assessed as decrease in dCTP level at 25 nM in presence of Cu2+ incubated for 48 hrs by LC-MS/MS analysis; format: functional, cell-based; in short: as §3
[12] = test system: MIA PaCa-2; assay: Induction of DNA damage in human MIA PaCa-2 cells assessed as decrease in UTP level at 25 nM in presence of Cu2+ incubated for 48 hrs by LC-MS/MS analysis; format: functional, cell-based; in short: as §3
[13] = test system: MIA PaCa-2; assay: Induction of mitochondrial ROS generation in human MIA PaCa-2 cells at 25 nM in presence of Cu2+ incubated for 24 hrs by MitoSox red dye based flow cytometry analysis; format: functional; details: Mitochondria
In short: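 Exposure was 25 nM compound plus 20 μM Cu(II) for 24 h. Cells washed, stained with MitoSOX for 30 min at 37 °C, washed with PBS and analysed by flow cytometry. Mean ± SD, n = 2, Student t-test.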

CN(C)C(=S)NN=Cc1nccc2cc(F)ccc12
Activity [1]: inactive | Activity [2]: inactive | IC50 [3]: 1 nM | IC50 [4]: 1 nM | Activity [5]: 77.5% | Activity [6]: 3.68% | Activity [7]: 9.11% | Activity [8]: 7.34% | Activity [9]: Active | Activity [10]: Active | Activity [11]: inactive | Activity [12]: inactive | Activity [13]: Active
